Sampled rows, rich in hits. Any-hit rate of the full collection: about 9.4%.
T cruzi repl: T. cruzi replication inhibition. AID 1885. inhibition, % (concentration not given with the values). T. cruzi beta-gal in NIH3T3, luminescence, 90 h. 300,000 compounds, 1.4% hits;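 active means mean inhibition across valid replicates above about 55%, limit read from the data; inconclusive means mean below that limit but half or more replicates reach it; inactive means mean below it, under half of replicates reach it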;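 further: signal also drops with host cell toxicity which is not excluded here; 0% = plate median of DMSO wells and 100% = zero luminescence signal; higher percent means less beta-gal luminescence so fewer parasites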
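Incubation – ≥90 h infection period, 3 h prior cell attachment · System – NIH/3T3 fibroblasts plus reporter T. cruzi · Doses – compound pinned at 50 nL/well, DMSO · Read-out basis – percent inhibition of parasite-derived β-gal signal · Signal – luminescent β-galactosidase signal after 60 min lysis · Also added – 5000 T. cruzi trypomastigotes/well · Medium – Low-serum DMEM with 2% FBS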
L major viab: reduces viability of Leishmania major promastigotes. resazurin fluorescence viability. inhibition, % at 10 µM. 200,000 compounds, 9% hits; in the data active means inhibition above about 50%;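 further: promastigotes grown with compound for 44 hours at 28 °C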
Mdm2 MdmX PPI: disrupts the human Mdm2-MdmX interaction; SaOS-2 split-luciferase Mdm2/MdmX complementation, luminescence; 330,000 compounds, 3% hits; inhibition, % at 8 µM; AID 485346; O15151+Q00987;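 active means inhibition of at least 50% at 8 µM in the primary screen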
CSC inhib: blocks cancer stem cells; 300,000 compounds, 1.1% hits; AID 2717; cancer stem cell-like cells viability, luminescence; inhibition, % at 7.5 µM; in the data active means inhibition above about 75%; inconclusive means no clear call, values can overlap the other calls; tested in HMLE shEcad cells
Beta cell apopt: blocks beta cell apoptosis; 300,000 compounds, 0.8% hits; protection from apoptosis, % (concentration not given with the values); AID 435005; INS-1E cytokine-induced death, ATP luminescence, 48 h; percent of positive-control rescue, neutral wells zero;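 active means Every replicate reaches about 75%, or at least half do and their mean reaches it too, limit read from the data; inconclusive means At least half of replicates reach the limit but their mean does not; inactive means Under half of replicates reach the limit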;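 further: 0% = cytokine-treated negative control wells and 100% = positive control rescue; higher means more ATP so stronger rescue from cytokine killing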
SKKanGAS inh: blocks kanamycin growth of S. pyogenes SKKanGAS strain. BacTiter-Glo, 6 h. AID 1662. 300,000 compounds, 1.3% hits. inhibition, % at 7.5 µM;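 active means mean replicate score, as percent of positive control median, at least 50; inconclusive means mean below 50 but one replicate at or above 50; inactive means mean and every replicate below 50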;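 further: strain carries kanamycin resistance gene driven by streptokinase promoter and grows in 40 µg/ml kanamycin; loss of luminescence reflects streptokinase promoter inhibition or plain growth inhibition; 0% = median of DMSO wells and 100% = positive control at its reference dose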
Mdm2 MdmX conf: human Mdm2/MdmX binding inhibition, confirmed; shares compounds with Mdm2 MdmX PPI; luminescent assay; inhibition, % at 8 µM; 10,000 compounds, 55% hits; AID 489028; in the data active means inhibition above about 40%
FLuc counter: full-length luciferase inhibition in Mdm2/MdmX counter-screen. shares compounds with Mdm2 MdmX PPI. SaOS-2 full-length luciferase counterscreen, luminescence. inhibition, % at 8 µM. 6,200 compounds, 77% hits. AID 504607;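 active means mean inhibition at 8 µM reaching about 37%, which flags the compound as non-specific, limit read from the data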;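 further: p53-null SaOS-2 cells with luciferase driven by a doxycycline-inducible promoter; compound on cells about two nights before reading with doxycycline added after day one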
* marks the source's active call; other numbers are inactive results; ? = inconclusive; / = no result shown.

SMILES	T cruzi repl	L major viab	Mdm2 MdmX PPI	CSC inhib	Beta cell apopt	SKKanGAS inh	Mdm2 MdmX conf	FLuc counter
CCOC(=O)C(Cc1ccc(NC(=O)/C(=C/c2ccccc2)NC(=O)c2ccccc2)cc1)N1C(=O)c2ccccc2C1=O (stereo not given)	-5	-5	52*	0	-2	-6	19	/
O=C(Cc1ccc(Cl)cc1)Nc1ccccc1Sc1ccccc1	15	44	17	4	-12	1	/	/
COC(=O)c1ccccc1N(C)S(=O)(=O)c1cc2c3c(c1)CCC(=O)N3CCC2	2	/	-16	/	-9	-5	/	/
CCOc1ccc(Nc2c3ccccc3nc3ccccc23)cc1	50	/	71*	56	79*	-6	45*	59*
COC(=O)/C(=C\Nc1ccc(Cl)cc1Cl)NC(=O)c1ccc(OC)cc1	26	/	52*	71	29	4	43*	70*
O=C(CN1C(=O)CS/C1=C\c1nc(-c2ccc(Cl)cc2)cs1)Nc1cccnc1Cl	-6	-2	79*	-7	1	2	19	/
O=[N+]([O-])c1ccc(-c2ccc(/C=N/Nc3nc(N4CCCCC4)nc(N4CCCCC4)n3)o2)cc1	23	15	77*	/	/	-3	15	75*
Cc1cc(Cl)ccc1OCCCC(=O)N1CCN(S(=O)(=O)c2ccccc2)CC1	23	/	13	-3	8	0	/	/
C(=N\Nc1nc(-c2ccccn2)nc2ccccc12)/c1ccccc1	33	/	80*	83*	92*	98*	89*	26
CCOc1ccc(CCN2C(=O)C(=O)N([C@H](CCCN(C)Cc3ccccc3)CNCc3ccccc3)C[C@@H]2C(C)C)cc1	22	/	66*	/	/	-1	56*	58*
COc1cc(NC(=O)COC(=O)c2[nH]c(C)c(C(C)=O)c2C)cc(OC)c1	/	/	51*	-1	-21	/	24	/
Oc1ccc(CNc2ccc(F)cc2)c2cccnc12	55*	-3	85*	27	92*	4	80*	36
C=CCn1c(C)cc(C2=NNC(=NC(C)(C)C)SC2)c1C	49	15	88*	33	25	-15	93*	80*
CCN(CC)C(=O)COc1ccc(/C=C(\C#N)S(=O)(=O)c2ccccc2)cc1OC	-5	-7	14	-9	-2	-4	/	/
O=C(/C=C/c1ccco1)NC(=S)Nc1ccc(O)c(-c2nc3ccccc3s2)c1	-13	-6	77*	/	40	4	32	72*
Cc1nn(-c2ccccc2)c(C)c1/C=N/NC(=O)c1cc(-c2cccs2)[nH]n1	-48	24	70*	60	37	10	56*	78*
CC(C)c1ccc(CNC(=O)C2CCCN2S(=O)(=O)c2ccccc2)cc1 (stereo not given)	-13	/	5	-6	-2	0	/	/
COc1ccc(CNC(=O)CN2CCC(NC(=O)c3ccc(OC)cc3)CC2)cc1	-2	/	12	/	/	0	/	/
C[C@@H]1CN([C@@H](C)CO)C(=O)c2cccc(NC(=O)Nc3ccc(F)cc3)c2O[C@@H]1CN(C)Cc1ccc(Oc2ccccc2)cc1	/	/	76*	/	66	/	22	/
CCN(c1ccccc1)S(=O)(=O)c1cccc(C(=O)N(C)CCOc2ccccc2)c1	10	/	14	-1	4	4	/	/
CCC(=O)c1ccc(O)c(OC)c1	9	-10	-1	-7	-10	1	/	/
COc1cc(/C=C2\N=C(c3ccccc3)OC2=O)ccc1OCc1c(C)no[n+]1[O-]	-8	-6	4	-4	-1	5	/	/
CCCC(O)(CCC)C(=O)NN(C(=O)CCl)c1ccccc1	17	52*	58*	7	21	-5	23	/
COc1ccc(-n2c3c(c(=O)[nH]c2=O)C(NS(=O)(=O)c2ccc(Cl)cc2)(C(F)(F)F)C(=O)N3)cc1 (stereo not given)	4	/	-4	3	-1	-2	/	/
COc1ccc(-n2nc(C(=O)NCC(=O)Nc3ccccn3)c3ccccc3c2=O)cc1Cl	-4	-5	88*	/	/	-4	17	/
SMILES	T cruzi repl	L major viab	Mdm2 MdmX PPI	CSC inhib	Beta cell apopt	SKKanGAS inh	Mdm2 MdmX conf	FLuc counter
CCC(=O)Nc1cc(ON=C(C)C)cc([N+](=O)[O-])c1	-6	4	/	-4	-5	-1	/	/
COc1ccccc1/C=N\Nc1cn[nH]c(=O)c1Cl	-1	3	28	5	4	-12	/	/
CCCN1CCC(NC(=S)Nc2ccc(S(N)(=O)=O)cc2)CC1	-15	-1	-24	-8	-4	4	/	/
Cc1cccc(-n2cc(-c3ccccc3)c3c(N4CCOCC4)ncnc32)c1	29	15	67*	105*	17	16	55*	72*
O=C(NC1CCCCCC1)c1ccc([N+](=O)[O-])s1	/	/	22	/	/	/	/	/
CC(C)Nc1nc(NC(C)C)nc(Oc2ccc(OCc3ccccc3)nn2)n1	/	35	28	14	3	-7	/	/
O=S(=O)(c1cccs1)N1CCC(CO)(Cc2ccc(Cl)cc2)CC1	3	7	25	33	2	20	/	/
COc1ccc(-c2cc3c(=O)n(CC(=O)Nc4ccc(Cl)cc4)nc(C)n3n2)cc1	-8	/	67*	-7	6	-1	43*	67*
COc1ccc(-c2[nH]ncc2-c2ccc3c(c2)OCCO3)c(O)c1	7	-1	84*	-11	-50	26	90*	52*
CC(C)(C)c1cc(NCCCn2ccnc2)n2ncc(-c3ccc(Cl)cc3)c2n1	58*	23	74*	112*	9	106*	43*	35
O=C(COc1ccc2ccccc2c1)NNC(=O)C(=O)Nc1ccccc1	-8	/	53*	5	21	17	60*	99*
CCCCN(C)CCC(=O)Nc1ccc2c(c1)CCC2	14	32	5	8	0	-4	/	/
Cc1nc(SCC(=O)Nc2ccc(F)cc2)c(C#N)c(C)c1CC(=O)c1ccc(Br)cc1	4	-3	97*	-2	-7	2	76*	80*
O=C(Nc1cccnc1Cl)c1cc(-c2ccc(Cl)cc2)on1	-9	/	54*	0	2	-14	-2	/
O=C(CCCC(=O)Nc1ccccc1Br)N/N=C/c1c(F)cccc1Cl	-4	/	-13	/	-8	10	/	/
CCN(CC)CCC(=O)N1c2ccccc2Sc2ccc(Cl)cc21	4	/	56*	4	8	-1	38	65*
CC(C)N(CC(=O)Nc1ccc(Cl)cc1C(F)(F)F)C(=O)CCl	83*	3	63*	-6	-6	-2	11	/
CC(=O)Nc1ccc(C=C(C(C)=O)C(C)=O)cc1	1	/	35	7	1	6	/	/
